Experimental findings from ChEMBL document CHEMBL1121649, “Benz-fused mesoionic xanthine analogues as inhibitors of cyclic-AMP phosphodiesterase” (J Med Chem, 1981) are described below.

What all share (assay type): protein assay
For experiment [1], the target named is T1, Heart phosphodiesterase (Bos taurus, UniProt Q01061+P14100+E1BN64). Kind of experiment: Inhibition of cAMP phosphodiesterase in bovine heart. Particulars: for pIC50: read-out: I50. An outline of the steps: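 I50 taken from a plot of uninhibited over inhibited velocity (V0/V) against inhibitor concentration, read where V0/V = 2. At least five inhibitor concentrations giving 25–75% inhibition were tested per inhibitor.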

For experiment [2], the target named is Heart phosphodiesterase (Bos taurus) (UniProt Q01061+P14100+E1BN64). Kind of experiment: Percent inhibition of bovine heart cAMP-phosphodiesterase at 10-20 uM.
Experiment [3] addresses T1, Heart phosphodiesterase. Kind of experiment: Inhibition of bovine heart cAMP-phosphodiesterase (Insoluble).

The structures appear in SMILES notation. pIC50: −log10 of the molar value.

Molecule `CCOc1ccc2c(c1)sc1[n+]2C(=O)C(CC)C(=O)N1CC1CC1` (stereo not given) showed an I50 on Heart phosphodiesterase [1] of 69 µM.
Regarding `CCC1C(=O)N(CC)c2sc3ccccc3[n+]2C1=O` (stereo not given), on Heart phosphodiesterase [1], the pIC50 is 3.82.
Consider `CCC1C(=O)N(CC2CCCC2)c2sc3ccccc3[n+]2C1=O` (stereo not given), for which, on Heart phosphodiesterase [1], the I50 is 102 µM.
The same measure, in the same setting: the same measure for `CCC1C(=O)N=C2Sc3ccccc3N2C1=O` (stereo not given): 467 µM.
Molecule `CCOc1ccc2c(c1)sc1[n+]2C(=O)C(CC)C(=O)N1CC1CCCCC1` (stereo not given) registered an I50 on Heart phosphodiesterase [1] of 8 µM. The molecule also displayed an inhibition in experiment [2] of 40%.
Consider `CCC1C(=O)N(CC2CC2)c2sc3cc(C)c(C)cc3[n+]2C1=O` (stereo not given), for which the I50 result at Heart phosphodiesterase [3] is “Insoluble”.
In the case of `CC(C)C1C(=O)N(CC2CC2)c2sc3ccccc3[n+]2C1=O` (stereo not given), the I50 result on Heart phosphodiesterase [3] was “Insoluble”.
Regarding `Cn1c(=O)c2nc[nH]c2n(C)c1=O` [THEOPHYLLINE], the pIC50 at Heart phosphodiesterase [1] is 3.39.
In the case of `COC(=O)c1cc(=O)n2c(sc3ccccc32)c1C(=O)OC`, the I50 entry at Heart phosphodiesterase [3] was “Insoluble”.

Broadly, the inhibition is how much of the control response was suppressed.
